This passage reports MIC, Activity and IC50 results from ChEMBL document CHEMBL4138273, “Cysteine-Derived Pleurotin Congeners from the Nematode-Trapping Basidiomycete Hohenbuehelia grisea” (J Nat Prod, 2018).

One experiment relates to Escherichia coli. The experiment is described as follows: microbe, parasite or virus in culture. Conditions: DSM 498.
The subject of the next experiment is Staphylococcus aureus. The experiment is described as follows: Antimicrobial activity against Staphylococcus aureus DSM 346 after 16 to 48 hrs by serial dilution method. The experiment is classed as functional. A digest of the protocol:
(§1)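 Inoculum was adjusted to 6.7 × 10^5 cells/mL. Top concentration was 67 μg/mL (20 μL of 1 mg/mL stock) or 100 μg/mL (20 μL of 1.5 mg/mL stock). Ethanol (20 μL) served as negative control.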

The subject of another experiment is Micrococcus luteus. The experiment is described as follows: Antimicrobial activity against Micrococcus luteus DSM 1790 after 16 to 48 hrs by serial dilution method. The experiment is classed as functional. A digest of the protocol: as §1
Experiment [1] concerns Schizosaccharomyces pombe. The experiment is described as follows: Antimicrobial activity against Schizosaccharomyces pombe DSM 70572 after 16 to 48 hrs by serial dilution method. Format: functional, organism-based. The procedure, abridged:
(§2)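 Yeasts and filamentous fungi were tested by serial dilution in 96-well plates in YMG medium. Inoculum was adjusted to 6.7 × 10^5 cells/mL. Highest tested level was 67 μg/mL (from 20 μL of 1 mg/mL stock) or 100 μg/mL (from 20 μL of 1.5 mg/mL stock). Ethanol (20 μL) was the negative control.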

For the next experiment, the system named is Mucor plumbeus. The experiment is described as follows: Antimicrobial activity against Mucor plumbeus MUCL 49355 after 16 to 48 hrs by serial dilution method. The experiment is classed as functional. The procedure, abridged:
as §2

Another experiment concerns Bacillus subtilis. The experiment is described as follows: Antimicrobial activity against Bacillus subtilis DSM10 after 16 to 48 hrs by serial dilution method. The experiment is classed as functional. The procedure, abridged: as §1
The next experiment relates to L929. The experiment is described as follows: Cytotoxicity against mouse L929 cells after 5 days by MTT assay. Conditions: L929, 120 h. The experiment is classed as functional, cell-based. A digest of the protocol:
(§3)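 Mouse fibroblast L929 and HeLa-derived KB3.1 cells were seeded at 6 × 10^3 cells/well in 96-well plates. Cells were exposed to compounds for 5 days, and IC50 was determined.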
A general note: Tetrazolium dyes change colour on reduction, which living cells bring about.

A further experiment deals with Wickerhamomyces anomalus. The experiment is described as follows: Antimicrobial activity against Pichia anomala DSM 6766 after 16 to 48 hrs by serial dilution method. The experiment is classed as functional. The procedure, abridged:
as §2

A further experiment has as its system Candida albicans. The experiment is described as follows: Antimicrobial activity against Candida albicans DSM 1665 after 16 to 48 hrs by serial dilution method. Format: functional. The procedure, abridged:
as §2

The test system of the next experiment is Yamadazyma tenuis. The experiment is described as follows: Antimicrobial activity against Candida tenuis MUCL 29892 after 16 to 48 hrs by serial dilution method. Format: functional. The procedure, abridged: as §2
Experiment [2] relates to Mycolicibacterium smegmatis. The experiment is described as follows: Antimicrobial activity against Mycobacterium smegmatis DSM 44200 after 16 to 48 hrs by serial dilution method. The experiment is classed as functional. A digest of the protocol:
as §1

The test system of a further experiment is Mucor hiemalis. The experiment is described as follows: Antimicrobial activity against Mucor hiemalis DSM 2656 after 16 to 48 hrs by serial dilution method. Format: functional. A digest of the protocol: as §2
The test system of the next experiment is Rhodotorula glutinis. The experiment is described as follows: Antimicrobial activity against Rhodotorula glutinis DSM 10134 after 16 to 48 hrs by serial dilution method. Format: functional. The procedure, abridged: as §2
For another experiment, the system named is KB 3-1. The experiment is described as follows: Cytotoxicity against human KB3-1 cells after 5 days by MTT assay. The experiment is classed as functional, cell-based. The conditions noted are these: KB 3-1, 120 h. A digest of the protocol: as §3

In brackets after ≈: the same amount, converted by molar mass. Activity calls are given as the source filed them. The calls are words filed in the database; no cut-off is given here.

In the experiment with Escherichia coli, `O=C(O)c1cn(C2CC2)c2cc(N3CCNCC3)c(F)cc2c1=O` [CIPROFLOXACIN] registered an MIC of 3.1 µg/mL (≈ 9.36 µM).

Regarding `C[C@@H]1CO[C@@H]2C3=C(CC4[C@H](C(=O)O)CCC5[C@@H]1CC[C@]452)C(=O)C=CC3=O` (stereo partly specified), the MIC with Staphylococcus aureus is 33.3 µg/mL (≈ 93.4 µM); in the experiment with Micrococcus luteus, 66.7 µg/mL (≈ 187 µM); with Mucor plumbeus it was 100 µg/mL (≈ 281 µM); with Bacillus subtilis it was 50 µg/mL (≈ 140 µM); in the experiment on Wickerhamomyces anomalus (Hansenula anomala), 66.7 µg/mL (≈ 187 µM); with Candida albicans it was 33.3 µg/mL (≈ 93.4 µM). Besides, the MIC against Yamadazyma tenuis was 25 µg/mL (≈ 70.1 µM); in the experiment on Mucor hiemalis, 8.3 µg/mL (≈ 23.3 µM); with Rhodotorula glutinis it was 16.7 µg/mL (≈ 46.9 µM). Moreover, the outcome in experiment [1] and in [2] was inactive. Further, the concentration for half-maximal inhibition (IC50) (usually the concentration that inhibits the measured activity by half) in the experiment on L929 worked out at 7.5 µg/mL (≈ 21 µM); in the experiment with KB 3-1, 8.5 µg/mL (≈ 23.8 µM).

Consider `C[C@@H]1CO[C@@H]2C3=C(CC4[C@H](C(=O)O)CCC5[C@@H]1CC[C@]452)C(=O)C(SC[C@H](O)C(=O)O)=CC3=O` (stereo partly specified), for which the outcome (in the experiment with Staphylococcus aureus; in the experiment with Micrococcus luteus; in experiment [1]; in the experiment with Mucor plumbeus; with Bacillus subtilis; in the experiment with Wickerhamomyces anomalus) was inactive. Besides, the outcome (with Candida albicans; in the experiment with Yamadazyma tenuis; in experiment [2]; in the experiment on Mucor hiemalis; in the experiment with Rhodotorula glutinis) was inactive.

Regarding `C[C@@H]1CO[C@@H]2C3=C(C(=O)C=CC3=O)[C@H]3OC(=O)[C@@H]4CC[C@H]5[C@@H]1CC[C@@]25[C@@H]34` (racemic), the MIC is 66.7 µg/mL (≈ 188 µM) in the experiment with Staphylococcus aureus; 100 µg/mL (≈ 282 µM) against Mucor plumbeus; 100 µg/mL (≈ 282 µM) against Bacillus subtilis; 66.7 µg/mL (≈ 188 µM) against Wickerhamomyces anomalus (Hansenula anomala); 100 µg/mL (≈ 282 µM) in the experiment on Yamadazyma tenuis; 16.7 µg/mL (≈ 47.1 µM) in the experiment with Mucor hiemalis. The compound also displayed an MIC in the experiment on Rhodotorula glutinis of 33.3 µg/mL (≈ 94 µM). Moreover, the outcome (in the experiment with Micrococcus luteus; in experiment [1]; with Candida albicans; in experiment [2]) was inactive. The figures for the IC50 with L929 and with KB 3-1 were 2.2 µg/mL (≈ 6.21 µM) and 2.8 µg/mL (≈ 7.9 µM), respectively.

In the case of NYSTATIN, the MIC in [1] stood at 16.7 µg/mL; against Mucor plumbeus, 12.5 µg/mL; against Wickerhamomyces anomalus, 16.7 µg/mL; in the experiment on Candida albicans, 16.7 µg/mL; against Yamadazyma tenuis it was 12.5 µg/mL; with Mucor hiemalis, 16.7 µg/mL. The MIC in the experiment on Rhodotorula glutinis is 16.7 µg/mL.

For `NC[C@H]1O[C@H](O[C@H]2[C@H](O)[C@@H](O[C@H]3O[C@H](CO)[C@@H](O)[C@H](N)[C@H]3O)[C@H](N)C[C@@H]2N)[C@H](O)[C@@H](O)[C@@H]1O` [KANAMYCIN], the MIC in [2] turned out to be 0.4 µg/mL (≈ 0.826 µM).

In the experiment with Bacillus subtilis, `CC1(C)S[C@@H]2[C@H](NC(=O)Cc3ccccc3)C(=O)N2[C@H]1C(=O)O` [PENICILLIN G] showed an MIC of 6.3 µg/mL (≈ 18.8 µM).

As for `C[C@@H]1CO[C@@H]2c3c(O)cc4scnc4c3C[C@H]3[C@H](C(=O)O)CC[C@H]4[C@@H]1CC[C@@]243`, the outcome (with Staphylococcus aureus; in the experiment with Micrococcus luteus; in experiment [1]; in the experiment on Mucor plumbeus; in the experiment with Bacillus subtilis; in the experiment on Candida albicans) was inactive. Further, the result (in [2]; with Mucor hiemalis) was inactive. The MIC with Wickerhamomyces anomalus (Hansenula anomala) is 66.7 µg/mL (≈ 167 µM); with Yamadazyma tenuis, 100 µg/mL (≈ 250 µM); with Rhodotorula glutinis, 33.3 µg/mL (≈ 83.4 µM).

In the case of `CC(=O)N[C@@H](CSC1=CC(=O)C2=C(CC3[C@H](C(=O)O)CCC4[C@@H]5CC[C@]34[C@@H]2OC[C@H]5C)C1=O)C(=O)O` (stereo partly specified), the outcome (in the experiment with Staphylococcus aureus; in the experiment with Micrococcus luteus; in experiment [1]; with Mucor plumbeus; in the experiment with Bacillus subtilis; in the experiment with Candida albicans) was inactive. The outcome (in experiment [2]; with Mucor hiemalis) was inactive. In addition, the MIC was determined as 66.7 µg/mL (≈ 129 µM) in the experiment on Wickerhamomyces anomalus (Hansenula anomala), 100 µg/mL (≈ 193 µM) in the experiment with Yamadazyma tenuis and 33.3 µg/mL (≈ 64.3 µM) with Rhodotorula glutinis.

Take `CN(C)[C@@H]1C(O)=C(C(N)=O)C(=O)[C@@]2(O)C(O)=C3C(=O)c4c(O)cccc4[C@@](C)(O)[C@H]3[C@H](O)[C@@H]12` [OXYTETRACYCLINE]: the MIC against Staphylococcus aureus came out at 6.7 µg/mL (≈ 14.6 µM); in the experiment with Micrococcus luteus, 0.4 µg/mL (≈ 0.869 µM).
